Published values gathered from unrelated publications.
Compare with care: the assays were run in different laboratories.
Observed: cell growth or viability

For COc1ccc(C(=O)c2c[nH]c3ncc(-c4ccc(N5CCNCC5)nc4)cc23)cc1, the viability was 99.2% (MRC5; MTT; 10 µM; 48 h).
C1COCCN1.COc1ccc(/C=C\c2cc(I)c(OC)c(I)c2)cc1OP(=O)(O)O gave a GI50 of greater than 1 µg/mL (KM-20L2; SRB; 48 h).
For COc1ccc(C(=O)c2c[nH]c3ncc(-c4ccc(N5CCN(S(C)(=O)=O)CC5)nc4)cc23)cc1, the viability was 70.1% (MRC5; MTT; 10 µM; 48 h).
The IC50 of [Cl-].[Cl-].[Co+2] is reported as greater than 150 µM (BEL-7404; MTT; 48 h).
With CCN1C(=O)SCC1C1(OC)CC2CC(CCC(C)C=CC=CCCC(C)=CC(=O)O2)O1 (stereo not drawn) the IC50 was greater than 50 µM (MDA-MB-231; MTT; 72 h).
With N.N.[Cl][Pt][Cl] the EC50 was 1.2 µM (A-375; SRB).
C/C1=C/C(=O)O[C@@H]2C[C@@H](CC[C@H](C)/C=C\C=C\CC1)O[C@@](O)([C@@H]1CSC(=O)N1)C2 gave an IC50 of 4.19 µM (MDA-MB-231; MTT; 72 h).
The IC50 of COc1cccc2c1C(=O)c1c(O)c3c(c(O)c1C2=O)C[C@@](O)(C(=O)CO)C[C@@H]3O[C@H]1C[C@H](N)[C@H](O)[C@H](C)O1 is reported as 0.9 µg/mL (LLC-PK11; 48 h).
CCN1C(=O)SC[C@H]1[C@@]1(O)C[C@H]2C[C@@H](CC[C@H](C)/C=C\C=C\CC/C(C)=C\C(=O)O2)O1 has an IC50 of 7.19 µM (MDA-MB-231; MTT; 72 h).
The GI50 of N.N.[Cl][Pt][Cl] is reported as 4.18 µM (MDA-MB-231; MTT; 72 h).
O=C(c1cccc(F)c1)c1c[nH]c2ncc(-c3ccc(N4CCNCC4)nc3)cc12 gave a viability of 66.2% (MRC5; MTT; 10 µM; 48 h).
For C/C1=C/C(=O)O[C@@H]2C[C@@H](CC[C@H](C)/C=C\C=C\CC1)O[C@@](OCCc1ccccc1)([C@@H]1CSC(=O)N1)C2, the IC50 was 2.71 µM (MDA-MB-231; MTT; 72 h).
